Reference: ChEMBL document CHEMBL4257503, “N-Acetyl-3-aminopyrazoles block the non-canonical NF-kB cascade by selectively inhibiting NIK” (Medchemcomm, 2018)
≈ marks a conversion by molar mass, not a printed value. Calls of active or inactive are those of the source. The calls are words filed in the database; no cut-off is given here.

Assays:
[1] = biological target: Serine/threonine-protein kinase 4 (Homo sapiens, UniProt Q13043); experiment: Inhibition of MST1 (unknown origin)
[2] = biological target: Proto-oncogene tyrosine-protein kinase Src (Homo sapiens, UniProt P12931); experiment: Inhibition of GST/His-tagged SRC (unknown origin)
[3] = biological target: Serine/threonine-protein kinase Nek6 (Homo sapiens, UniProt Q9HC98); experiment: Inhibition of NEK6 (unknown origin)
[4] = biological target: Tyrosine-protein kinase SYK (Homo sapiens, UniProt P43405); experiment: Inhibition of SYK (unknown origin)
[5] = biological target: Mitogen-activated protein kinase kinase kinase 14 (Homo sapiens, UniProt Q99558); experiment: Inhibition of NIK-induced NFkappaB activation in human EJM cells at 25 uM after 6 hrs by dual luciferase reporter gene assay relative to control; type: cell-based
Method in brief: (§1)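 Cells were nucleofected with the pGL4.32 NF-κB-RE firefly luciferase and pGL4.74 TK-Renilla plasmids (3 µg, 10:1 ratio) and cultured for 24 h at 37 °C. Compound (10, 25, 50 or 100 µM) was then added for 6 h. Firefly luminescence was normalised to Renilla from the same sample and expressed as % of vehicle control. Means ± SD of three independent experiments.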

[6] = biological target: T1, Inhibitor of nuclear factor kappa-B kinase subunit alpha (Homo sapiens, UniProt O15111); experiment: Inhibition of recombinant full length human His-tagged IKKalpha expressed in baculovirus expression system using ERLLDDRHDSGLDSMKDEE peptide as substrate measured after 60 mins by ADP-Glo kinase assay
T1 sequence (O15111 whole entry): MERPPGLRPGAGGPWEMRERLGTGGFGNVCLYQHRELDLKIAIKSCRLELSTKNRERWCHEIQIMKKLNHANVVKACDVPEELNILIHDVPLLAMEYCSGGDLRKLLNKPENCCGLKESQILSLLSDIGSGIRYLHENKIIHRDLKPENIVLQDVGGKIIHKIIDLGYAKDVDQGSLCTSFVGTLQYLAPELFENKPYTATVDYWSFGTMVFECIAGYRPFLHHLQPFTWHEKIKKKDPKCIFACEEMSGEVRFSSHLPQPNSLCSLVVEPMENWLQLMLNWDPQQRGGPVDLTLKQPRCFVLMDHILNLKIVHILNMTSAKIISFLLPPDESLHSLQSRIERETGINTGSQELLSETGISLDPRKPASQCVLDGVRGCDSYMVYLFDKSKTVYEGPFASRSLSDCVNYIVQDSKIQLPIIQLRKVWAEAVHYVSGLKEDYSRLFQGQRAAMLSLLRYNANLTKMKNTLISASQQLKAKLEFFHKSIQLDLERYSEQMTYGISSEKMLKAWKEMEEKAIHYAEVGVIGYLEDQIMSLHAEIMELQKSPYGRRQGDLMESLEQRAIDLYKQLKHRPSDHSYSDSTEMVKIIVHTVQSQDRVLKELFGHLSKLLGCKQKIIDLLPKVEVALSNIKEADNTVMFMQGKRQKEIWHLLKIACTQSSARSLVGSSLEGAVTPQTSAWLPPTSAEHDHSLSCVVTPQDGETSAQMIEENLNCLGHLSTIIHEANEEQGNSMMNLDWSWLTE
Method in brief: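 Recombinant human IKKα, peptide substrate 100 µM, enzyme 8 ng/µL, ATP 1 µM in Tris-HCl pH 7.5 buffer with MgCl2, MnCl2, DTT, Na3VO4, BSA; 25°C, 60 min; ADP-Glo luminescence. Ten concentrations 0.005–100 µM; IC50 by nonlinear regression; means ± SD of three independent experiments.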

[7] = biological target: Mitogen-activated protein kinase kinase kinase 8 (Homo sapiens, UniProt P41279); experiment: Inhibition of COT (unknown origin)
[8] = biological target: Serine/threonine-protein kinase B-raf (Homo sapiens, UniProt P15056); experiment: Inhibition of wild-type B-RAF (unknown origin)
[9] = biological target: Fibroblast growth factor receptor 1 (Homo sapiens, UniProt P11362); experiment: Inhibition of wild-type FGFR1 (unknown origin)
[10] = biological target: Tyrosine-protein kinase receptor UFO (Homo sapiens, UniProt P30530); experiment: Inhibition of AXL (unknown origin)
[11] = biological target: Death-associated protein kinase 1 (Homo sapiens, UniProt P53355); experiment: Inhibition of DAPK1 (unknown origin)
[12] = organism: Homo sapiens; experiment: Inhibition of NFkappaB activation in human SKBR3 cells at 100 uM after 6 hrs by dual luciferase reporter gene assay relative to control; type: cell-based; method in brief: as §1
[13] = biological target: Homeodomain-interacting protein kinase 1 (Homo sapiens, UniProt Q86Z02); experiment: Inhibition of HIPK1 (unknown origin)
[14] = biological target: Cyclin-dependent kinase 1/cyclin B1 (Homo sapiens, UniProt P06493); experiment: Inhibition of CDK1/Cyclin B1 (unknown origin); type: protein-complex assay
[15] = biological target: Casein kinase I isoform alpha (Homo sapiens, UniProt P48729); experiment: Inhibition of CK1-alpha1 (unknown origin)
[16] = Kinetic solubility in phosphate buffered saline at pH 7.4 measured after 60 mins; type: physicochemical; settings: read-out: Kinetic_solubility
[17] = Stability in human liver microsomes at 1 uM in absence of NADPH cofactor; type: ADME, microsome
[18] = biological target: Serine/threonine-protein kinase PAK 1 (Homo sapiens, UniProt Q13153); experiment: Inhibition of PAK1 (unknown origin)
[19] = biological target: Platelet-derived growth factor receptor alpha (Homo sapiens, UniProt P16234); experiment: Inhibition of wild-type PDGFR-alpha (unknown origin)
[20] = test system: Mitogen-activated protein kinase kinase kinase 14 (Homo sapiens), Q99558 [S549D]; experiment: Inhibition of human NIK kinase domain S549D mutant
[21] = biological target: Dual specificity protein kinase CLK1 (Homo sapiens, UniProt P49759); experiment: Inhibition of CLK1 (unknown origin)
[22] = biological target: Serine/threonine-protein kinase pim-1 (Homo sapiens, UniProt P11309); experiment: Inhibition of PIM1 (unknown origin)
[23] = biological target: Ephrin type-A receptor 6 (Homo sapiens, UniProt Q9UF33); experiment: Inhibition of EPHA6 (unknown origin)
[24] = biological target: Glycogen synthase kinase-3 beta (Homo sapiens, UniProt P49841); experiment: Inhibition of GSK3-beta (unknown origin)
[25] = Octanol/phosphate buffered saline partition coefficient, log D of the compound at pH 7.4; type: physicochemical

Glycogen synthase kinase-3 beta, sequence (P49841 whole entry): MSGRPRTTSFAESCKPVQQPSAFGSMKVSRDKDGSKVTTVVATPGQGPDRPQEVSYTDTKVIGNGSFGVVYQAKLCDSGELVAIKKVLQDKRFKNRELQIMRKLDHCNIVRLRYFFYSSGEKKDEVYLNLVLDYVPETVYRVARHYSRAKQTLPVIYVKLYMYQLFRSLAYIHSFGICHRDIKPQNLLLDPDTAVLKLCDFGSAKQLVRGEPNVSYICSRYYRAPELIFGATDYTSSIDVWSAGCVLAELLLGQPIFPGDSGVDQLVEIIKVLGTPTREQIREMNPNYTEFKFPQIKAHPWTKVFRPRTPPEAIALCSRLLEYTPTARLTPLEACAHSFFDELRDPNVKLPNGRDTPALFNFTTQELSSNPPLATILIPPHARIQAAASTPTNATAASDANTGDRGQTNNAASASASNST
Serine/threonine-protein kinase Nek6, sequence (Q9HC98 whole entry): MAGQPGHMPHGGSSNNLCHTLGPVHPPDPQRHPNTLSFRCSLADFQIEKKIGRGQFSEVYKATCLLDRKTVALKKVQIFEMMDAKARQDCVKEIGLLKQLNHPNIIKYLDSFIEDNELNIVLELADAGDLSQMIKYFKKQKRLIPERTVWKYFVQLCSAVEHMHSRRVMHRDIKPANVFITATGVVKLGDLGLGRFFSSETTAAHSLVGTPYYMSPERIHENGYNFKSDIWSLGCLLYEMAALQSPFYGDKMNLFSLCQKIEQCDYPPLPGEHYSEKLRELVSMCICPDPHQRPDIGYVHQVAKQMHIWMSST
Homeodomain-interacting protein kinase 1, sequence (Q86Z02 whole entry): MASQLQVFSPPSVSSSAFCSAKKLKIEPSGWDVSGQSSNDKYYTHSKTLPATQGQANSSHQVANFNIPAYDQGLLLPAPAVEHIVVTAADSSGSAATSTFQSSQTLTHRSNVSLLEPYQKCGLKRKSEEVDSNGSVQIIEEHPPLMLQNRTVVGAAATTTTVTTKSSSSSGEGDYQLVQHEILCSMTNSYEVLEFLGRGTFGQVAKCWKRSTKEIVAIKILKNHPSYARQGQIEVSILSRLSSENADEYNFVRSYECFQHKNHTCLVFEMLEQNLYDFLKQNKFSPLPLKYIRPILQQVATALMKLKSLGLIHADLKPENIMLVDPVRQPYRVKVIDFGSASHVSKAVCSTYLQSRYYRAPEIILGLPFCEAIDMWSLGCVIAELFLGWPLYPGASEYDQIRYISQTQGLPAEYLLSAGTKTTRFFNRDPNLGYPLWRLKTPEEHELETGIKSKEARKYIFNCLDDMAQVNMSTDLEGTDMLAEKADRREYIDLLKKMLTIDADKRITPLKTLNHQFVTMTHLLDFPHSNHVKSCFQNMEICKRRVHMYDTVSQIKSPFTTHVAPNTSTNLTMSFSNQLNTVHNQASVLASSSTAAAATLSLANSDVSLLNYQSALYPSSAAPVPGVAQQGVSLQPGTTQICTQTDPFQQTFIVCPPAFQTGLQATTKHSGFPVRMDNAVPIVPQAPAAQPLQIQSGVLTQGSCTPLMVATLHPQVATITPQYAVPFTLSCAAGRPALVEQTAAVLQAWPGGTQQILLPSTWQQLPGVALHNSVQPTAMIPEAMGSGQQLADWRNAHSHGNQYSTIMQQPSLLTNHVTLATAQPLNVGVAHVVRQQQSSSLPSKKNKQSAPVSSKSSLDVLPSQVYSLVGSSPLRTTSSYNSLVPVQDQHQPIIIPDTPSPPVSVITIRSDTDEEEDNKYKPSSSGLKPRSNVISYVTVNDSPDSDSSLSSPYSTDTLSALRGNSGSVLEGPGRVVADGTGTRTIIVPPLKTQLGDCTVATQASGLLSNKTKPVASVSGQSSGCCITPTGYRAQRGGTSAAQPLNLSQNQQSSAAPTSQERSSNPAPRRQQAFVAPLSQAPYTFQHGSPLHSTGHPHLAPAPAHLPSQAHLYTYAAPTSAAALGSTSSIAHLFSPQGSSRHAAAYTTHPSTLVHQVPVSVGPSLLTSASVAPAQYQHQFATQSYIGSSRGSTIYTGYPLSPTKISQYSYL
Fibroblast growth factor receptor 1, sequence (P11362 whole entry): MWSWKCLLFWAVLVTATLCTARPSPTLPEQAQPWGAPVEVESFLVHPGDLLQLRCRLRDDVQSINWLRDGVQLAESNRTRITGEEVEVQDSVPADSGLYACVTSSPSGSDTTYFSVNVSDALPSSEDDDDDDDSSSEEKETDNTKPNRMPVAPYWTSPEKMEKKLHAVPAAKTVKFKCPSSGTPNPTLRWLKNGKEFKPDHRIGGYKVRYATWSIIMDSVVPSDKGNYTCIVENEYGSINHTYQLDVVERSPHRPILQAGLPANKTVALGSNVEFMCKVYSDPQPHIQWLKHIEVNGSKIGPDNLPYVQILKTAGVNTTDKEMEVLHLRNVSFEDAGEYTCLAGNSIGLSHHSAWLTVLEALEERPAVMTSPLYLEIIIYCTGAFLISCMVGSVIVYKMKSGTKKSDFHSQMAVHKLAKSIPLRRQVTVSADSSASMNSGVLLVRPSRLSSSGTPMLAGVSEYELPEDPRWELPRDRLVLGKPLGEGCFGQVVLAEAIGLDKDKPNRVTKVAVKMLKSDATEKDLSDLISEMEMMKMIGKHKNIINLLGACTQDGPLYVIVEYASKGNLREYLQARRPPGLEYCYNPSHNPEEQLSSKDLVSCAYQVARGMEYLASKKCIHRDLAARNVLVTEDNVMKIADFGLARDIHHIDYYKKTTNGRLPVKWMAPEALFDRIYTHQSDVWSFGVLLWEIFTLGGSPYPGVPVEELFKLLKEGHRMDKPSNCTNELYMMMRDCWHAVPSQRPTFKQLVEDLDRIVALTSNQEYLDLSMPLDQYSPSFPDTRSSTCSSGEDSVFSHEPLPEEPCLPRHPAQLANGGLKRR
Serine/threonine-protein kinase PAK 1, sequence (Q13153 whole entry): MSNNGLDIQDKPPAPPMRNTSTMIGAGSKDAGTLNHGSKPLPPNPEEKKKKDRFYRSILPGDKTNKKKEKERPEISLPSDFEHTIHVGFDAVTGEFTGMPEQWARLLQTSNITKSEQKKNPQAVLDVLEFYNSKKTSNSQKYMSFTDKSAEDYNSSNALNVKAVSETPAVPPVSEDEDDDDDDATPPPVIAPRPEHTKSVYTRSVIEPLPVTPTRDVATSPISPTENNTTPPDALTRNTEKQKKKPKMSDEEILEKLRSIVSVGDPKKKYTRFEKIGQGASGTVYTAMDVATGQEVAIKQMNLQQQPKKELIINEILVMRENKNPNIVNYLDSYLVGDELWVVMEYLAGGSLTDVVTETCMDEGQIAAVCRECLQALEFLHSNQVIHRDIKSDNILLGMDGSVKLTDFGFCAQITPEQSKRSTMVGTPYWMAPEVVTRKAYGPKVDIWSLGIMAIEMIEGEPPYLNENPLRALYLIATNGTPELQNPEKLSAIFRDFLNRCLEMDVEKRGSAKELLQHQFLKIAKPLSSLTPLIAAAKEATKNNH
Platelet-derived growth factor receptor alpha, sequence (P16234 whole entry, the tested form may be a part): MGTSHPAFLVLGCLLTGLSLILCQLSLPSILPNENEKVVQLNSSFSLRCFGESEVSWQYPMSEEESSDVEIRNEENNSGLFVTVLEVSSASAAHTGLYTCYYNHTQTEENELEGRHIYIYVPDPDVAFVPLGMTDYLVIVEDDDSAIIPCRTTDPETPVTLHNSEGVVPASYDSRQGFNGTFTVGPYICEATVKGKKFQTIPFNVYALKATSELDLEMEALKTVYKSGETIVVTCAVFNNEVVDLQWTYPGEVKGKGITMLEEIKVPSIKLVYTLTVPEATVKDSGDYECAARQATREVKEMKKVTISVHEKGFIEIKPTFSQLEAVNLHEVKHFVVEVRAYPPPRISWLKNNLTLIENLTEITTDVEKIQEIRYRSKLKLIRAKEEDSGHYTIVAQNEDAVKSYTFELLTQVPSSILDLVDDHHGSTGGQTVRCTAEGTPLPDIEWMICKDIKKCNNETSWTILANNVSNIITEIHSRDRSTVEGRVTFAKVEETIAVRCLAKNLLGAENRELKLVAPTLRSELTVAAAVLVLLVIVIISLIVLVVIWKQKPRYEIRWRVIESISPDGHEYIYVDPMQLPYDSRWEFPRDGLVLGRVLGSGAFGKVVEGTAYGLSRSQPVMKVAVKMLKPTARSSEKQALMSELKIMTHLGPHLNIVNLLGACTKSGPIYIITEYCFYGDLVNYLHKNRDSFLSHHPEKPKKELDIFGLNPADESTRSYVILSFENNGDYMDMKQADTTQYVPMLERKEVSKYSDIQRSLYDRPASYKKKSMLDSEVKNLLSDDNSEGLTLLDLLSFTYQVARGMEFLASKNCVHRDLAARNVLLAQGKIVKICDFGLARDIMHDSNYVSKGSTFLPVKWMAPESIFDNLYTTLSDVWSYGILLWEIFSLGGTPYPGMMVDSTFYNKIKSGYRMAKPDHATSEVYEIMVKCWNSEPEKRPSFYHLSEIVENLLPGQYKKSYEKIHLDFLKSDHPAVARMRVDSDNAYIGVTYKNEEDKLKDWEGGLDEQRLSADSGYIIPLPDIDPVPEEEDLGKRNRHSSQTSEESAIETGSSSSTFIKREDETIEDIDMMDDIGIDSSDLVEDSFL
Casein kinase I isoform alpha, sequence (P48729 whole entry, canonical isoform): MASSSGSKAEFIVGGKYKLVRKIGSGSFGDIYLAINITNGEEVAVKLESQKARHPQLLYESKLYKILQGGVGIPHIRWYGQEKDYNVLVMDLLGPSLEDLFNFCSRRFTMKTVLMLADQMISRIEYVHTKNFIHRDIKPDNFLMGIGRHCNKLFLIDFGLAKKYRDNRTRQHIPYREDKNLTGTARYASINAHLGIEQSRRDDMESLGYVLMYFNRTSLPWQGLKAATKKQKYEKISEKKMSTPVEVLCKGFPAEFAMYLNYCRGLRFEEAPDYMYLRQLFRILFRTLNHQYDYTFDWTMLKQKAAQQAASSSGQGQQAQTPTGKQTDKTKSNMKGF
Serine/threonine-protein kinase pim-1, sequence (P11309 whole entry): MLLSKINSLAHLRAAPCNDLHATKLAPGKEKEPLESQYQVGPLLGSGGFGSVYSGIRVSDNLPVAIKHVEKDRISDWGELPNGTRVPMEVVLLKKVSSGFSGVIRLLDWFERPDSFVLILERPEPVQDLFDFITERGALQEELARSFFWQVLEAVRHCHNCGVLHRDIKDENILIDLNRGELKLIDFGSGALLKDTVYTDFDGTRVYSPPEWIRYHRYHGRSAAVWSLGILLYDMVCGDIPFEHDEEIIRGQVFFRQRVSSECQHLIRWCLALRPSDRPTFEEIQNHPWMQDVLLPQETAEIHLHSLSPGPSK

With `CC(=O)n1nc(C)c(-c2ccc(Cl)c(Cl)c2)c1N` the IC50 [1] was > 100 µM, the IC50 [2] was > 100 µM and the IC50 [3] was > 100 µM. For the same molecule, the IC50 [4] was > 100 µM, the inhibition [5] was 83.4% and the IC50 [6] was > 100 µM. The IC50 [7] was > 100 µM, the IC50 [8] was > 100 µM and the IC50 [9] was > 100 µM. For the same molecule, the IC50 [10] was > 100 µM, the IC50 [11] was > 100 µM and the inhibition [12] was 3.9%. For the same molecule, the IC50 [13] was > 100 µM, the IC50 [14] was > 100 µM and the IC50 [15] was > 100 µM. The solubility kinetic at 1 h [16] was 12 µM (≈ 3.41 µg/mL), the Stability [17] was “Unstable” and the IC50 [18] was > 100 µM. For the same molecule, the IC50 [19] was > 100 µM, the inhibition [20] was “inactive” and the IC50 [21] was > 100 µM. The IC50 [22] was > 100 µM, the IC50 [23] was > 100 µM and the IC50 [24] was > 100 µM. For the same molecule, the logD [25] was 4.09.
